The values below come from ChEMBL document CHEMBL1157779, “Merging the structural motifs of functionalized amino acids and alpha-aminoamides: compounds with significant anticonvulsant activities” (J Med Chem, 2010).

Calls of active or inactive are those of the source. A value given as a limit tells only on which side of the number the result lay.

For data set [1], the system named is Mus musculus. The data set is described as follows: Anticonvulsant activity in ip dosed albino mouse assessed as protection against 6 Hz electric shock-induced seizures after […]. It counts as functional.
The species entered for data set [2] is Rattus norvegicus. The data set is described as follows: Protective index, ratio of TD50 for Sprague-Dawley albino rat to anticonvulsant ED50 for Sprague-Dawley albino rat. Type of data set: functional. In a few lines:
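Rat, oral: behavioral-toxicity TD50 divided by MES ED50, both in mg/kg.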

Data set [3] deals with Mus musculus. The data set is described as follows: Anticonvulsant activity in ip dosed albino mouse assessed as inhibition of maximal electroshock-induced seizures after […]. Type of data set: functional. (In general: Protection in the maximal electroshock model is a classic sign of anticonvulsant action.)
Data set [4] relates to Mus musculus. Kind of data set: Antiinflammatory activity in albino mouse assessed as reduction in formalin-induced late inflammation at 15 mg/kg, ip relative to control. To be noted: route intraperitoneal. Type of data set: functional. Also on record: scale not given: the % may be the effect or the level left. Put shortly:
(§1)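 Male albino mice, 16 per trial (8 given vehicle ip, 8 given 15 mg/kg ip); 0.5% formalin injected into hind paw; paw-licking time recorded in 2 min intervals for 45 min; acute and late (inflammatory) phases expressed as percent of control.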

Data set [5] is filed under the species Mus musculus. Kind of data set: Protective index, ratio of TD50 for albino mouse to anticonvulsant ED50 for albino mouse. It counts as functional.
Data set [6] concerns Rattus norvegicus. The data set is described as follows: Antiallodynic activity in Sprague-Dawley albino rat sciatic nerve ligation model of neuropathic pain assessed as fold attenuation of mechanical allodynia at 12 mg/kg, ip after 1 hr relative to control. To be noted: route intraperitoneal. It counts as functional. In a few lines: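 Male albino Sprague-Dawley rats; sciatic nerve ligated on right side, sham exposure on left; after 7 d recovery, animals on wire mesh platform, 30–60 min acclimation. Baseline 50% paw withdrawal threshold by calibrated von Frey fibres held 6 s, stepping down after a positive response; threshold re-measured after 12 mg/kg ip at time-to-peak effect in MES test.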

Data set [7] has as its system Mus musculus. The data set is described as follows: Anticonvulsant activity in albino mouse assessed as protection against subcutaneous metrazole-induced seizures up to 300 mg/kg, ip after 0.5 hrs. Type of data set: functional, organism-based. Further details: dose 300 mg/kg. Put shortly:
(§2)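 Male albino Carworth Farms No. 1 mice dosed ip under NIH Anticonvulsant Screening Program; subcutaneous Metrazol seizure challenge at 0.5 and 4 h after doses up to 300 mg/kg.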

In data set [8] the test system is Rattus norvegicus. Kind of data set: Anticonvulsant activity in po dosed Sprague-Dawley albino rat assessed as inhibition of maximal electroshock-induced seizures after 0.5 hrs. Type of data set: functional.
Data set [9] concerns Rattus norvegicus. The data set is described as follows: Behavioral toxicity in po dosed Sprague-Dawley albino rat after 0.5 hrs. It counts as organism-based. The note with it: in vivo. In a few lines: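 Oral dosing in male albino Sprague-Dawley rats with behavioral toxicity observation at set times after dosing, doses up to 500 mg/kg.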
Data set [10] concerns Mus musculus. The data set is described as follows: Anticonvulsant activity in albino mouse assessed as protection against subcutaneous metrazole-induced seizures up to 300 mg/kg, ip after 4 hrs. Type of data set: functional, organism-based. Also on record: dose 300 mg/kg. Put shortly:
as §2

Data set [11] concerns Mus musculus. Kind of data set: Antiinflammatory activity in albino mouse assessed as reduction in formalin-induced acute inflammation at 15 mg/kg, ip relative to control. It counts as functional. Also on record: scale not given: the % may be the effect or the level left. To be noted: route intraperitoneal. In a few lines:
as §1

As a reminder, the ED50 is the dose at which the effect has come halfway, by size or by number of responders. As usually defined, the TD50 is the dose at which the toxic effect under study appears in half of the subjects. Regarding `COC[C@@H](NC(C)=O)C(=O)NCc1ccc(OCc2cccc(F)c2)cc1`, the ED50 in the data set on Mus musculus [1] was found to be 10 mg/kg; in the data set on Mus musculus [3], 13 mg/kg; with Rattus norvegicus [8], 14 mg/kg. Moreover, the results for the “Ratio TD50/ED50” value in the data set listed under Rattus norvegicus [2] and in the data set filed under Mus musculus [5] were >36 and 2, respectively. Moreover, the Activity with Mus musculus [4] is recorded as 44%; in the data set with Mus musculus [11] it was 35%. The “fold change (FC)” value in the data set on Rattus norvegicus [6] turned out to be 11.2. Moreover, the result in the data set with Mus musculus [7] and with Mus musculus [10] was inactive. For the same molecule, the TD50 in the data set with Rattus norvegicus [9] is > 500 mg/kg.
